This note sets out measurements from ChEMBL document CHEMBL4321796, “Proteolysis Targeting Chimeras for the Selective Degradation of Mcl-1/Bcl-2 Derived from Nonselective Target Binding Ligands” (J Med Chem, 2019).

The source made the active and inactive calls. The rule behind the calls is not given here.

In assay [1] the target is Protein cereblon/Induced myeloid leukemia cell differentiation protein Mcl-1 (Homo sapiens, UniProt Q07820+Q96SW2). As to the kind of experiment: Induction of CRBN-mediated Mcl-1 degradation in human HeLa cells by Western blot analysis. The class given is cell-based. Summed up:
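HeLa cells (DMEM, 10% FBS, 37 °C, 5% CO2) treated 12 h with compound (10 µM, or 0–10 µM gradient; time course 0–24 h at 10 µM). Lysis in NP-40 buffer with protease inhibitors, equal protein loaded for SDS-PAGE and immunoblotting. Bands quantified relative to DMSO control. n=3 independent samples.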

The next assay relates to NCI-H23. As to the kind of experiment: Cytotoxicity against human H23 cells incubated for 24 hrs by CCK8 assay. The class given is functional, cell-based. Summed up:
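H23 cells seeded at 4 × 10^4 per mL in RPMI with 10% FBS, L-glutamine and pen/strep. Treated 24 h at various concentrations or with DMSO vehicle (0.05%). Viability read by CCK8 and normalized against cell-free background and untreated cultures; mean ± s.e.m., n=3.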
Background: Tetrazolium assays rely on reduction of a dye to a coloured formazan, in cell work by metabolically active cells.

Assay [2] concerns the target Protein cereblon/Apoptosis regulator Bcl-2 (Homo sapiens, UniProt P10415+Q96SW2). Put plainly: Induction of CRBN-mediated Bcl-2 degradation in human HeLa cells by Western blot analysis. The class given is cell-based.

Sequence of Protein cereblon/Apoptosis regulator Bcl-2 (P10415 whole entry, looked up): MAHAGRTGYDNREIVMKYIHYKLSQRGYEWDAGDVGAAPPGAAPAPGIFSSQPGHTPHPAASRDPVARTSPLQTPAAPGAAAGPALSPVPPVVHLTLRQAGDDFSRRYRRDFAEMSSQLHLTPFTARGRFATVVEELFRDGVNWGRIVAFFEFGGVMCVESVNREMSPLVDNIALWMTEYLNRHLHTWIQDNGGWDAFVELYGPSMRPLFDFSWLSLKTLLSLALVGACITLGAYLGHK
Sequence of Protein cereblon/Apoptosis regulator Bcl-2 (Q96SW2 whole entry, looked up): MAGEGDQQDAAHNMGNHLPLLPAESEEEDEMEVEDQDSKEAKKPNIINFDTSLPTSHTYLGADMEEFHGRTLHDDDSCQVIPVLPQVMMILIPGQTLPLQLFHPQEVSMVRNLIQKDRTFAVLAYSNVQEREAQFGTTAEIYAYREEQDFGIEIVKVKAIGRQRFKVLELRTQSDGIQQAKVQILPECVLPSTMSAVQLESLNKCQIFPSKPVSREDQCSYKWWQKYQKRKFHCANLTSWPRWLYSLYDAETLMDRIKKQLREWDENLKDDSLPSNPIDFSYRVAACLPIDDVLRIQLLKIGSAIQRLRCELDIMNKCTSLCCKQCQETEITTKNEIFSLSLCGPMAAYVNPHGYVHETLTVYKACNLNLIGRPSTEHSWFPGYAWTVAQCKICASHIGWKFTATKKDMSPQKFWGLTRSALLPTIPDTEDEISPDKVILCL
Sequence of Protein cereblon/Induced myeloid leukemia cell differentiation protein Mcl-1 (Q07820 whole entry, looked up): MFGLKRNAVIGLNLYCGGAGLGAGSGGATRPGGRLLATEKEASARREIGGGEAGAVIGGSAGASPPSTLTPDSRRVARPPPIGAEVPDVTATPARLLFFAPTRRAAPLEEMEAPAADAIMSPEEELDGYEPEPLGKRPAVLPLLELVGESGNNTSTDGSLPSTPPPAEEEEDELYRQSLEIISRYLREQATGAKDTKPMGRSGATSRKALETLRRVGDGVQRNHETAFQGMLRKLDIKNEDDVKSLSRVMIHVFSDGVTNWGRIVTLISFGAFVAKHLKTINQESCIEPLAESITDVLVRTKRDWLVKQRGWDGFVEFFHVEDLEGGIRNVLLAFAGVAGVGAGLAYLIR
Sequence of Protein cereblon/Induced myeloid leukemia cell differentiation protein Mcl-1 (Q96SW2 whole entry, looked up): as the sequence (Q96SW2 whole entry, looked up) above

For `CN1C(=O)CCC(N2C(=O)c3cccc(NCCCCCCNC(=O)CCCCC(=O)NCCN4C(=O)c5cccc6c(Sc7ccc(Br)cc7)ccc(c56)C4=O)c3C2=O)C1=O` (stereo not drawn), in assay [1], the outcome was inactive. For the same molecule, in the assay with NCI-H23, the outcome was Active.
On to `CN1C(=O)CCC(N2C(=O)c3cccc(NCCOCCOCCNC(=O)CCCCC(=O)NCCN4C(=O)c5cccc6c(Sc7ccc(Br)cc7)ccc(c56)C4=O)c3C2=O)C1=O` (stereo not drawn), for which the result in assay [2] was inactive.
